Assays:
[1] = target: T1, Melanocyte-stimulating hormone receptor (Homo sapiens, UniProt Q01726); assay: Displacement of [125I]NDPalphaMSH from human cloned melanocortin receptor 1b expressed in CHO cells; assay type: cell-based
Melanocortin receptor 5 = Melanocortin receptor 5 (Homo sapiens, UniProt P33032); assay: Displacement of [125I]NDPalphaMSH from human cloned MC5R expressed in CHO cells; assay type: cell-based
Melanocortin receptor 4 = Melanocortin receptor 4 (Homo sapiens, UniProt P32245); assay: Displacement of [125I]NDPalphaMSH from human cloned MC4R expressed in CHO cells; assay type: cell-based
Chain of Melanocortin receptor 4 (P32245 whole entry): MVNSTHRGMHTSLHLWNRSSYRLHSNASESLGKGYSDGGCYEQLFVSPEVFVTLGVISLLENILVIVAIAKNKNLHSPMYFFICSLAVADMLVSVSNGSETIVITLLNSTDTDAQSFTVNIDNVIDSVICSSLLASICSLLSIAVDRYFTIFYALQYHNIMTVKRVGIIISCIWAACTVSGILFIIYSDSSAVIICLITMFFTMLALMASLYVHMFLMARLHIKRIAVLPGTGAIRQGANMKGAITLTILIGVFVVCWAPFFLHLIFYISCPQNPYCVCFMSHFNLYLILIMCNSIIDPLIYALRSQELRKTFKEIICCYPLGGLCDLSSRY

Melanocortin receptor 3 = Melanocortin receptor 3 (Homo sapiens, UniProt P41968); assay: Displacement of [125I]NDPalphaMSH from human cloned MC3R expressed in CHO cells; assay type: cell-based
Chain of Melanocortin receptor 3 (P41968 whole entry): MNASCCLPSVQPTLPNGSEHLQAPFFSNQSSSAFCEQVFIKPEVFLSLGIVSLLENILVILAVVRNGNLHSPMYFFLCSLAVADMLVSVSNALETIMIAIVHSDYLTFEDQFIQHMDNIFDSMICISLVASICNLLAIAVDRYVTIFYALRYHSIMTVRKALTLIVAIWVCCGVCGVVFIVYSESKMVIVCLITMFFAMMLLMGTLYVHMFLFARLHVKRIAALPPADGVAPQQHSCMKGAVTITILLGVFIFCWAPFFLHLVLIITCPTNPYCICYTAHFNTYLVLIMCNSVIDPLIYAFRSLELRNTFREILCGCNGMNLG

[2] = target: T1, Melanocyte-stimulating hormone receptor; assay: Agonist activity at human melanocortin receptor 1b expressed in CHO cells assessed as cAMP accumulation; assay type: functional, cell-based
Outline: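 Dissociated CHO cells were spun 5 min and resuspended in Earle's balanced salt solution with 10 mM HEPES pH 7.5, 5 mM MgCl2, 1 mM glutamine and 1 mg/mL BSA. They were incubated 40 min at room temperature with compound (0.003–5000 nM) plus 0.6 mM IBMX, then lysed with 0.1 M HCl. cAMP was measured by Flashplate cAMP assay.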

T1 sequence (Q01726 whole entry): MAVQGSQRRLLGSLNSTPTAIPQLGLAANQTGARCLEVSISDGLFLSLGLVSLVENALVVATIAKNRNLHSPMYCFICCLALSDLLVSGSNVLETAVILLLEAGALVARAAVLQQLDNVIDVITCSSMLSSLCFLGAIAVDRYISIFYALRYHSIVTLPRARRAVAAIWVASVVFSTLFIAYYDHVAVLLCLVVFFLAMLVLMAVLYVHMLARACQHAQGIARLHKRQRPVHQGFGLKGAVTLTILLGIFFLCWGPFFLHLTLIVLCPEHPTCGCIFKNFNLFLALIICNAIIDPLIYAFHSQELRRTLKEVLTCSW
Chain of Melanocortin receptor 5 (P33032 whole entry): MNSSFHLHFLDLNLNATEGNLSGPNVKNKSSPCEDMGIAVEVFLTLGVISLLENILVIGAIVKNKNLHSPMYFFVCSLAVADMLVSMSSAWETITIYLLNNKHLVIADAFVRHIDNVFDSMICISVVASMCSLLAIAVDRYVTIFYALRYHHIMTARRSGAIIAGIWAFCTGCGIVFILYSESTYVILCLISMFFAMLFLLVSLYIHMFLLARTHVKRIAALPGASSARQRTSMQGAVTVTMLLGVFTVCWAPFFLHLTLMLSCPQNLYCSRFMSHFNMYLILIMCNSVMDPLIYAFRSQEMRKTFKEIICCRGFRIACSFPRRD

| Structure (SMILES) | IC50 [1] | EC50 [2] | further results |
| --- | --- | --- | --- |
| CCCC[C@H](NC(C)=O)C(=O)N[C@H]1CC(=O)NCCCC[C@@H](C(N)=O)NC(=O)[C@H](Cc2c[nH]c3ccccc23)NC(=O)[C@@H]2CCCN2C(=O)[C@@H](Cc2cnc[nH]2)NC(=O)[C@H](Cc2cnc[nH]2)NC1=O | > 10 µM |  |  |
| CCCC[C@H](NC(C)=O)C(=O)N[C@H]1CC(=O)NCCCC[C@@H](C(N)=O)NC(=O)[C@H](Cc2c[nH]c3ccccc23)NC(=O)[C@@H]2CCCN2C(=O)[C@@H](CCC(=O)O)NC(=O)[C@H](Cc2c[nH]cn2)NC1=O | > 10 µM |  | IC50 (Melanocortin receptor 5): > 10 µM; IC50 (Melanocortin receptor 4): > 10 µM; IC50 (Melanocortin receptor 3): > 10 µM |
| CCCC[C@H](NC(C)=O)C(=O)N[C@H]1CC(=O)NCCCC[C@@H](C(N)=O)NC(=O)[C@H](Cc2c[nH]c3ccccc23)NC(=O)[C@@H]2CCCN2C(=O)[C@@H](CCC(N)=O)NC(=O)[C@H](Cc2c[nH]cn2)NC1=O | > 10 µM |  | IC50 (Melanocortin receptor 5): > 10 µM; IC50 (Melanocortin receptor 4): > 10 µM; IC50 (Melanocortin receptor 3): > 10 µM |
| CCCC[C@H](NC(C)=O)C(=O)N[C@H]1CC(=O)NCCCC[C@@H](C(N)=O)NC(=O)[C@H](Cc2c[nH]c3ccccc23)NC(=O)[C@@H]2CCCN2C(=O)[C@H](Cc2ccccc2)NC(=O)[C@H](Cc2cnc[nH]2)NC1=O | 0.98 µM (antagonist) | > 1 µM |  |
| CCCC[C@H](NC(C)=O)C(=O)N[C@H]1CC(=O)NCCCC[C@@H](C(N)=O)NC(=O)[C@H](Cc2c[nH]c3ccccc23)NC(=O)[C@@H]2CCCN2C(=O)[C@@H](Cc2ccccc2)NC(=O)[C@H](Cc2cnc[nH]2)NC1=O | 2.5 µM (antagonist) | 1.3 µM (agonist) |  |
| CCCC[C@H](NC(C)=O)C(=O)N[C@H]1CC(=O)NCCCC[C@@H](C(N)=O)NC(=O)[C@H](Cc2c[nH]c3ccccc23)NC(=O)[C@@H]2CCCN2C(=O)[C@@H](Cc2ccc(OC)cc2)NC(=O)[C@H](Cc2cnc[nH]2)NC1=O | 0.5 µM (antagonist) | 0.05 µM (agonist) |  |
| CCCC[C@H](NC(C)=O)C(=O)N[C@H]1CC(=O)NCCCC[C@@H](C(N)=O)NC(=O)[C@H](Cc2c[nH]c3ccccc23)NC(=O)[C@@H]2CCCN2C(=O)[C@@H](CCCCN)NC(=O)[C@H](Cc2cnc[nH]2)NC1=O | > 10 µM |  | IC50 (Melanocortin receptor 5): > 10 µM; IC50 (Melanocortin receptor 3): > 10 µM |
| CCCC[C@H](NC(C)=O)C(=O)N[C@H]1CC(=O)NCCCC[C@@H](C(N)=O)NC(=O)[C@H](Cc2c[nH]c3ccccc23)NC(=O)[C@@H]2CCCN2C(=O)[C@@H](CCCC)NC(=O)[C@H](Cc2cnc[nH]2)NC1=O | > 10 µM |  |  |
| CCCC[C@H](NC(C)=O)C(=O)N[C@H]1CC(=O)NCCCC[C@@H](C(N)=O)NC(=O)[C@H](Cc2c[nH]c3ccccc23)NC(=O)[C@@H]2CCCN2C(=O)[C@@H](C(c2ccccc2)c2ccccc2)NC(=O)[C@H](Cc2c[nH]cn2)NC1=O |  |  | IC50 ([1]; cho): 2.9 µM (antagonist); IC50 (Melanocortin receptor 5; cho): 1.5 µM (antagonist); IC50 (Melanocortin receptor 4; cho): 0.074 µM (antagonist); IC50 (Melanocortin receptor 3; cho): > 10 µM |
| CCCC[C@H](NC(C)=O)C(=O)N[C@H]1CC(=O)NCCCC[C@@H](C(N)=O)NC(=O)[C@H](Cc2c[nH]c3ccccc23)NC(=O)[C@@H]2CCCN2C(=O)[C@H]2Cc3ccccc3CN2C(=O)[C@H](Cc2cnc[nH]2)NC1=O |  |  | IC50 ([1]; cho): > 10 µM; IC50 (Melanocortin receptor 5; cho): > 10 µM; IC50 (Melanocortin receptor 3; cho): > 10 µM |
| CCCC[C@H](NC(C)=O)C(=O)N[C@H]1CC(=O)NCCCC[C@@H](C(N)=O)NC(=O)[C@H](Cc2c[nH]c3ccccc23)NC(=O)[C@@H]2CCCN2C(=O)[C@@H](Cc2ccc3ccccc3c2)NC(=O)[C@H](Cc2cnc[nH]2)NC1=O | 0.88 µM (antagonist) | 0.089 µM (agonist) |  |
| CCCC[C@H](NC(C)=O)C(=O)N[C@H]1CC(=O)NCCCC[C@@H](C(N)=O)NC(=O)[C@H](Cc2c[nH]c3ccccc23)NC(=O)[C@@H]2CCCN2C(=O)[C@H](Cc2ccc(OC)cc2)NC(=O)[C@H](Cc2cnc[nH]2)NC1=O | > 2 µM |  |  |
| CCCC[C@H](NC(C)=O)C(=O)N[C@H]1CC(=O)NCCCC[C@@H](C(N)=O)NC(=O)[C@H](Cc2c[nH]c3ccccc23)NC(=O)[C@@H]2CCCN2C(=O)[C@@H](Cc2ccc(O)cc2)NC(=O)[C@H](Cc2cnc[nH]2)NC1=O | > 10 µM | > 2.5 µM |  |

From ChEMBL document CHEMBL1139880, “Potent and selective agonists of human melanocortin receptor 5: cyclic analogues of alpha-melanocyte-stimulating hormone” (J Med Chem, 2007)
